Experimental data published in article PMC9052103 (RSC Advances, 2020).
Like-named read-outs stand apart in the source and are kept apart here.

Tests used:
[1] = system: S. aureus ATCC 29213; assay: MIC, 96-well microtiter broth dilution; type: cell-based; settings: Staphylococcus aureus
[2] = system: S. aureus ATCC 43300; assay: MIC, 96-well microtiter broth dilution; type: cell-based; settings: Staphylococcus aureus, ATCC43300|MRSA, read-out: MIC S. aureus ATCC 43300
[3] = system: S. aureus ATCC BAA-41; assay: MIC, 96-well microtiter broth dilution; type: cell-based; settings: Staphylococcus aureus, ATCCBAA41|MRSA, read-out: MIC S. aureus ATCC BAA-41
[4] = system: S. aureus ATCC BAA-1747; assay: MIC, 96-well microtiter broth dilution; type: cell-based; settings: Staphylococcus aureus, ATCCBAA1747|MRSA, read-out: MIC S. aureus ATCC BAA-1747
[5] = system: S. aureus ATCC BAA-1720; assay: MIC, 96-well microtiter broth dilution; type: cell-based; settings: Staphylococcus aureus, ATCCBAA1720|MRSA, read-out: MIC S. aureus ATCC BAA-1720
[6] = system: E. faecalis ATCC 29212; assay: MIC, 96-well microtiter broth dilution; type: cell-based; settings: Enterococcus faecalis, ATCC29212, read-out: MIC E. faecalis ATCC 29212
[7] = system: E. faecium ATCC 49624; assay: MIC, 96-well microtiter broth dilution; type: cell-based; settings: Enterococcus faecium, ATCC49624, read-out: MIC E. faecium ATCC 49624
[8] = system: E. faecium ATCC 700221; assay: MIC, 96-well microtiter broth dilution; type: cell-based
[9] = system: S. epidermidis ATCC 12228; assay: MIC, 96-well microtiter broth dilution; type: cell-based; settings: Staphylococcus epidermidis, ATCC12228, read-out: MIC S. epidermidis ATCC 12228
[10] = system: E. coli ATCC 25922; assay: MIC, 96-well microtiter broth dilution; type: cell-based; settings: Escherichia coli, ATCC25922, read-out: MIC E. coli ATCC 25922
[11] = system: E. coli ATCC 8739; assay: MIC, 96-well microtiter broth dilution; type: cell-based; settings: Escherichia coli, ATCC8739, read-out: MIC E. coli ATCC 8739
[12] = system: human bronchial epithelium cells (16HBE); assay: CCK-8 cytotoxicity assay; type: cell-based; settings: 48 h, read-out: IC50 16HBE
Outline: (§1)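 Cells seeded at 5000 per well and allowed to adhere overnight at 37 °C, then exposed to test compound for 48 h. CCK-8 reagent added for a further 3 h, with absorbance read at 450 nm. Triplicates.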

[13] = system: human renal tubular epithelial cells (HK-2); assay: CCK-8 cytotoxicity assay; type: cell-based; settings: Epithelial cell, 48 h, read-out: IC50 HK-2
Outline: as §1

[14] = system: mouse fibroblast cells (L929); assay: CCK-8 cytotoxicity assay; type: cell-based; settings: L929, 48 h, read-out: IC50 L929
Outline: as §1

[15] = target: SaFtsZ (Staphylococcus aureus, UniProt P0A031); assay: SaFtsZ binding affinity assay; design: species or system S. aureus
Outline: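 Fluorescence titration at 25 °C in 50 mM Tris–HCl pH 7.4, 50 mM KCl, 2 mM magnesium acetate. Test compound at 3.51 or 3.68 μM titrated with SaFtsZ in 0.4 μM steps (0.4–6.4 μM), equilibrating 2 min per step. Excitation 493 nm, emission 500–700 nm, buffer-titration background subtracted. Kd obtained by nonlinear fit to an independent-site model.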

[16] = target: T1, S. aureus FtsZ (Staphylococcus aureus, UniProt P0A031); assay: Light-scattering assay of FtsZ polymerization; type: biochemical
T1 sequence (P0A031 1-390): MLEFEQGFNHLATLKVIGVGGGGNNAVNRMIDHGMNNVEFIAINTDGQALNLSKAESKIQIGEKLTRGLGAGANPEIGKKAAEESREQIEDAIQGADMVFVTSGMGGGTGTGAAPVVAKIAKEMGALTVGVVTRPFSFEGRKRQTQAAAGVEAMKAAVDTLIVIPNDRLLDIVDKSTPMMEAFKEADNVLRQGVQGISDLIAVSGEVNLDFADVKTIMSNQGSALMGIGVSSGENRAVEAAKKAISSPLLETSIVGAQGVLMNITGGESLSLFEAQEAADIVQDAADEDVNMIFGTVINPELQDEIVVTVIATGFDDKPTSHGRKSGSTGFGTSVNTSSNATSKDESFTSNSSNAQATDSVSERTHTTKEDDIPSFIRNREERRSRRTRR
Outline: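 S. aureus FtsZ (4 μM) in 50 mM MOPS pH 6.5, preincubated 10 min at 25 °C with 1% DMSO vehicle or test compound. Baseline set after adding 50 mM KCl and 10 mM MgCl2. After 10 min, 1 mM GTP added. 90° light scattering (excitation/emission 600 nm) followed for 25 min, with blank background subtracted. Rate and extent of polymerization calculated. Triplicates.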

[17] = target: S. aureus FtsZ (SaFtsZ) (Staphylococcus aureus, UniProt P0A031); assay: GTPase activity assay; type: biochemical
Outline: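 Phosphate-release kit assay: S. aureus FtsZ (7.3 μM) in assay buffer with 1% DMSO vehicle or varied concentrations of test compound. Reaction started with 200 μM GTP and run 30 min at room temperature. Colour reagent added for another 30 min to stop the reaction, and inorganic phosphate read at 620 nm. Triplicates.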

[18] = system: B. subtilis 168; assay: Bacterial morphology study; type: cell-based; settings: 0.5 μg mL^−1 for 4 h; control group 5–10 μm
[19] = system: Z-ring in B. subtilis; assay: Visualization of Z-ring; type: cell-based; settings: 0.5 × MIC, 4 h
Outline: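 B. subtilis carrying IPTG-inducible GFP-FtsZ plasmid grown in LB with 30 μg mL−1 chloramphenicol at 37 °C with shaking; overnight culture diluted to 1% in LB with 40 μM IPTG plus test compound at 0.5 × MIC, 4 h at 37 °C. Cells fixed, resuspended in PBS, placed on 0.1% (w/v) poly-L-lysine-coated slides; imaged by confocal microscopy, 40× oil immersion.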

[20] = system: S. aureus ATCC 29213; assay: In vitro drug resistance development, serial passage; type: cell-based
Outline: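 Serial passage against S. aureus ATCC 29213: culture from the 0.5 × MIC well of the prior MIC plate diluted to 5 × 10^5 CFU mL−1 and exposed to a range of test compound concentrations. MIC read after 24 h at 37 °C. Cycle repeated 35 times. Ciprofloxacin, vancomycin and rifampin passaged in parallel.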

[21] = system: MRSA strains; assay: MIC, summary over MRSA strains; type: cell-based, S. aureus; settings: Staphylococcus aureus, read-out: MIC against MRSA
[22] = system: E. faecium, S. epidermidis and E. coli; assay: MIC, summary over E. faecium, S. epidermidis and E. coli; type: cell-based; settings: read-out: MIC against E. faecium, S. epidermidis and E. coli
[23] = system: drug-resistant K. pneumoniae, A. baumannii, P. aeruginosa and E. cloacae

## Cc1cc(/C=C2\Sc3ccccc3N2CCCN2CCC(C)CC2)c2ccccc2[n+]1C.[I-] [Compound 4a4, (Z)-1,2-Dimethyl-4-((3-(3-(4-methylpiperidin-1-yl)propyl)benzo[d]thiazol-2(3H)-ylidene)methyl)quinolin-1-ium iodide]
[1]; ATCC29213
  MIC: 1 µg/mL
[1]; ATCC29213, read-out: MIC S. aureus ATCC 29213
  MIC: 1 µg/mL
[1]; ATCC29213, read-out: S. aureus ATCC 29213 (MIC)
  MIC: 1 µg/mL
[2]
  MIC: 2 µg/mL
[3]
  MIC: 1 µg/mL
[4]
  MIC: 2 µg/mL
[5]
  MIC: 2 µg/mL
[6]
  MIC: 2 µg/mL
[7]
  MIC: 1 µg/mL
[8]; Enterococcus faecium, ATCC700221
  MIC: 2 µg/mL
[8]; read-out: MIC against VRE
  MIC: 2 to 16 µg/mL
[9]
  MIC: 0.5 µg/mL
[10]
  MIC: 0.5 µg/mL
[11]
  MIC: 1 µg/mL
[12]
  IC50: 14.3 µg/mL
[13]
  IC50: 26 µg/mL
[14]
  IC50: 12.6 µg/mL
[15]
  Kd: 125 nM
[16]; 0.125–0.5 μg mL^−1
  Effect on FtsZ polymerization at a concentration gradient: enhance FtsZ polymerization in a dose-dependent manner
[16]; same concentration, 0.125 μg mL^−1
  Light scattering signal compared to control (FtsZ polymerization): significant increase in light scattering signal
[17]
  Effect on GTPase activity of SaFtsZ: did not show any effect
[18]
  Cell length of B. subtilis 168: > 10 μm
[19]
  Effect on Z-ring formation (GFP-FtsZ localization): promoted the mislocalization of the FtsZ protein
[20]
  Increase of MIC after 35 passages: 16 fold
[21]
  MIC: 1 to 8 µg/mL
[22]
  MIC: 0.5 to 2 µg/mL
[23]
  Antibacterial activity against drug-resistant K. pneumoniae, A. baumannii, P. aeruginosa and E. cloacae: moderate antibacterial activity
